Measured values reported in ChEMBL document CHEMBL1649346, “Antiproliferative activity of phenylbutyrate ester of haloperidol metabolite II [(±)-MRJF4] in prostate cancer cells” (Eur J Med Chem, 2011).
Values joined by “and” are separate entries in the source; they are usually repeats but may differ in a detail not shown here. Identical values can stand only once. Active and inactive are the calls of the source. No cut-off for these calls is given here.

Legend:
[1] = molecular target: Sigma non-opioid intracellular receptor 1 (Cavia porcellus, UniProt Q60492); test: Displacement of [3H]-(+)-pentazocine from sigma 1 receptor in guinea pig brain membrane after 150 mins by liquid scintillation counting; assay type: cell membranes
In short: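 Guinea pig membranes were incubated to equilibrium, 150 min at 37 °C, with 3 nM [³H]-(+)-pentazocine (45 Ci/mmol) and increasing levels of displacer in 50 mM Tris-HCl pH 7.4. Haloperidol defined nonspecific binding. Samples were filtered on PEI-presoaked glass-fibre filters, washed with ice-cold buffer and counted by liquid scintillation; Ki was calculated.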

[2] = Displacement of [3H]DTG from sigma 2 receptor in guinea pig brain membrane after 120 mins by liquid scintillation counting; assay type: cell membranes, Cavia porcellus
In short: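 Guinea pig membranes were incubated 120 min at room temperature with 3 nM [³H]DTG and (+)-SKF10,047 to mask σ1 sites, in 50 mM Tris-HCl pH 8.0. DTG defined nonspecific binding. Samples were filtered on PEI-presoaked glass-fibre filters, washed and counted by liquid scintillation; Ki was calculated.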

[3] = test system: LNCaP; test: Antiproliferative activity against human LNCAP cells after 24 hrs by MTT assay; assay type: functional, cell-based
In short: (§1)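 LNCaP cells were grown in RPMI 1640 with 10% heat-inactivated FBS, penicillin/streptomycin, HEPES, 1 mM pyruvate and 2.5 g/L glucose. PC3 cells were grown in RPMI 1640 with 10% FBS and penicillin/streptomycin, at 37 °C in 5% CO₂. Cells were seeded at 4 × 10⁴ per well and left to adhere overnight. Compounds were diluted 1:1000 from DMSO stocks, with a 0.1% DMSO vehicle, and incubated 24–96 h without medium change. MTT was added for 4 h, the formazan dissolved in DMSO, and A570 read. Runs were in quadruplicate; ED50 was taken from dose-effect curves against vehicle.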

[4] = test system: PC-3; test: Antiproliferative activity against human PC3 cells after 24 hrs by MTT assay; assay type: functional, cell-based; settings: PC-3, 24 h; in short: as §1
[5] = molecular target: T1, Histone deacetylase (Homo sapiens) (UniProt Q13547+O15379+Q9UBN7+Q92769+Q9UQL6+Q8WUI4+Q9BY41+Q96DB2+P56524+Q9UKV0+Q969S8); settings: HeLa, 1.5 mM
[6] = molecular target: D(2) dopamine receptor (Rattus norvegicus, UniProt P61169); test: Displacement radioligand form dopamine D2 receptor in rat striatum by liquid scintillation counting; assay type: tissue-based
[7] = molecular target: D(3) dopamine receptor (Rattus norvegicus, UniProt P19020); test: Displacement radioligand form dopamine D3 receptor in rat olfactory tubercle by liquid scintillation counting; assay type: tissue-based
[8] = test system: LNCaP; test: Antiproliferative activity against human LNCAP cells at 10 uM after 96 hrs by MTT assay; assay type: functional, cell-based
In short: (§2)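 Percent growth was scored against vehicle-treated control (0.1% DMSO, 1:1000 dilution of DMSO stock) using the MTT assay. LNCaP cells were in supplemented RPMI 1640 with HEPES, pyruvate and glucose; PC3 cells were in RPMI 1640 with 10% FBS. Cells were seeded at 4 × 10⁴ per well and exposed 24, 48, 72 or 96 h. MTT was added for 4 h, the formazan dissolved in DMSO, and A570 read; n = 4.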

[9] = test system: PC-3; test: Antiproliferative activity against human PC3 cells at 10 uM after 96 hrs by MTT assay; assay type: functional, cell-based; in short: as §2
[10] = test system: LNCaP; test: Antiproliferative activity against human LNCAP cells after 48 hrs by MTT assay; assay type: functional, cell-based; in short: as §1
[11] = test system: PC-3; test: Antiproliferative activity against human PC3 cells after 48 hrs by MTT assay; assay type: functional, cell-based; settings: PC-3, 48 h; in short: as §1
[12] = test system: LNCaP; test: Antiproliferative activity against human LNCAP cells after 72 hrs by MTT assay; assay type: functional, cell-based; in short: as §1
[13] = test system: PC-3; test: Antiproliferative activity against human PC3 cells after 72 hrs by MTT assay; assay type: functional, cell-based; settings: PC-3, 72 h; in short: as §1
[14] = test system: LNCaP; test: Antiproliferative activity against human LNCAP cells after 96 hrs by MTT assay; assay type: functional, cell-based; in short: as §1
[15] = test system: PC-3; test: Antiproliferative activity against human PC3 cells after 96 hrs by MTT assay; assay type: functional, cell-based; settings: PC-3, 96 h; in short: as §1
[16] = test system: LNCaP; test: Antiproliferative activity against human LNCAP cells at 10 to 25 uM after 24 hrs by MTT assay; assay type: functional; in short: as §2
[17] = test system: PC-3; test: Antiproliferative activity against human PC3 cells at 10 to 25 uM after 24 hrs by MTT assay; assay type: functional; in short: as §2
[18] = molecular target: T1, Histone deacetylase (Homo sapiens); test: Inhibition of HDAC in human HeLa cells at 10 uM after 10 mins by fluorometric assay; assay type: cell-based
In short: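 The HDAC fluorescent activity kit was used with supplied HeLa extract. Test agent was added in assay buffer, with trichostatin A (1 µM listed) as full-inhibition control. The reaction was started with acetyl-lysine Fluor de Lys substrate at 25–37 °C and stopped after 10 min with developer, then held 10–15 min at room temperature. Fluorescence was read at ex 360/em 460 nm. Percent inhibition was taken against the uninhibited reaction, in triplicate.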

[19] = molecular target: T1, Histone deacetylase (Homo sapiens); test: Inhibition of HDAC in human PC3 cells at 10 uM after 10 mins by fluorometric assay; assay type: cell-based; settings: PC-3
In short: (§3)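 LNCaP or PC3 cells were seeded at 3 × 10⁵ per dish, left overnight, then treated in medium for 1 h (and 24 h). Cells were PBS-washed and lysed, and nuclear protein was extracted with the NE-PER kit. Extracts received assay buffer only plus Fluor de Lys substrate, 10 min at 25–37 °C, then developer. Fluorescence was read at ex 360/em 460 nm relative to DMSO-treated control, in triplicate.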

[20] = molecular target: T1, Histone deacetylase (Homo sapiens); test: Inhibition of HDAC in human LNCAP cells at 10 uM after 10 mins by fluorometric assay; assay type: cell-based; in short: as §3

Chain of Sigma non-opioid intracellular receptor 1 (Q60492 whole entry): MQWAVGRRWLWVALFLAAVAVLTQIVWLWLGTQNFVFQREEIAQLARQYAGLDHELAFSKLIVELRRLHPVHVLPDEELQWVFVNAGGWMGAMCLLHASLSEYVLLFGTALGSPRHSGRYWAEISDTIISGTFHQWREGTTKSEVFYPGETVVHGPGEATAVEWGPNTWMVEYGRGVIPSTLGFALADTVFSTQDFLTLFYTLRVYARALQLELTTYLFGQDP
Chain of D(3) dopamine receptor (P19020 whole entry): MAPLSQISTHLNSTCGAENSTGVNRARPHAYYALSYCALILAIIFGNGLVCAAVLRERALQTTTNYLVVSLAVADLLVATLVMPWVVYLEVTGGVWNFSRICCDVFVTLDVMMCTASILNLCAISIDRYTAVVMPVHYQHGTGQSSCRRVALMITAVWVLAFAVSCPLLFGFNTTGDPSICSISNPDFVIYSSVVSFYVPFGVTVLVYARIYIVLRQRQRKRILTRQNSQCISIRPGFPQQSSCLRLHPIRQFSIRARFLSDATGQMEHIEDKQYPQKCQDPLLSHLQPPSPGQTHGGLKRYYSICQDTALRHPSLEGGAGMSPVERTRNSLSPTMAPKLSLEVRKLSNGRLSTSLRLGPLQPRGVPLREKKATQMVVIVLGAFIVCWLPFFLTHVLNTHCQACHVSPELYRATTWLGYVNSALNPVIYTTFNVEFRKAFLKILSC
Chain of D(2) dopamine receptor (P61169 whole entry): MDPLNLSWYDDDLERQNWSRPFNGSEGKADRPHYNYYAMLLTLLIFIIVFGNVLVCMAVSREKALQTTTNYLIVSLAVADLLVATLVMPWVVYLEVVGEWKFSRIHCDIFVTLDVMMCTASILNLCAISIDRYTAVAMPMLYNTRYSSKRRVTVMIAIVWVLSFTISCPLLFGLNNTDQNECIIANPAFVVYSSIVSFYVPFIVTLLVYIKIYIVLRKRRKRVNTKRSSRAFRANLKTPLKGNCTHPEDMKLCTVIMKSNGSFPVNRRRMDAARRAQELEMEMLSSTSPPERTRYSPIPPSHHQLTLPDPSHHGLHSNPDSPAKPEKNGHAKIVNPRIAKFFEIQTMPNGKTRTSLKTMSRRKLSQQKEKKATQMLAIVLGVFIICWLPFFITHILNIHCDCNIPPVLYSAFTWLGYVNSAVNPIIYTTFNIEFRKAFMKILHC

## O=C(O)CCCc1ccccc1
[1]
  Ki: > 10 µM
[2]
  Ki: > 10 µM
[3]
  IC50: 2320 µM
[4]
  IC50: 2270 µM
[5]
  inhibition: 60%

## O=C(CCCc1ccccc1)OC(CCCN1CCC(O)(c2ccc(Cl)cc2)CC1)c1ccc(F)cc1 (racemic)
[1]
  Ki: 0.162 µM
[2]
  Ki: 0.105 µM
[6]
  Ki: > 5 µM
[7]
  Ki: > 5 µM
[3]
  IC50: 10.9 µM
[4]
  IC50: 12.9 µM
[8]
  Activity: Active
[9]
  Activity: Active
[10]
  IC50: 8.83 µM
[11]
  IC50: 11 µM
[12]
  IC50: 8.13 µM
[13]
  IC50: 7.8 µM
[14]
  IC50: 6.65 µM
[15]
  IC50: 6.78 µM
[16]
  Activity: 45% and 40% and 20%
[17]
  Activity: 10%
[18]
  inhibition: inactive
[19]
  inhibition: inactive
[20]
  inhibition: inactive

## O=C(CCCN1CCC(O)(c2ccc(Cl)cc2)CC1)c1ccc(F)cc1 [HALOPERIDOL]
[2]
  Ki: 0.016 µM

## OC(CCCN1CCC(O)(c2ccc(Cl)cc2)CC1)c1ccc(F)cc1 (centres undefined) [HYDROXYHALOPERIDOL]
[2]
  Ki: 0.00098 µM
[7]
  Ki: 1.1 µM
[3]
  IC50: 177 µM
[4]
  IC50: 208 µM
